Laboratory results from ChEMBL document CHEMBL1136227, “Regulation of gene expression by synthetic dimerizers with novel specificity” (Bioorg Med Chem Lett, 2003).

Assays:
[1] = tested on: HT-1080; test: (§1) Compound was induced transcription in transiently transfected with constructs encoding separate DNA-binding domain and activation domain proteins in HT1080 human fibrosarcoma cells; format: functional, cell-based
Method in brief: (§2)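 HT1080 human fibrosarcoma cells, transiently or stably transfected with separate DNA-binding domain and activation domain fusions, each carrying three tandem F36V-FKBP copies, plus a SEAP reporter responsive to the reconstituted factor. Dimerizer titrated; secreted SEAP measured. EC50 = dimerizer concentration giving 50% of peak SEAP expression; peak level also expressed relative to a reference dimerizer.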

[2] = target: Peptidyl-prolyl cis-trans isomerase FKBP1A (Homo sapiens, UniProt P62942, F36V); test: Inhibition of binding to Phe36Val (F36V) mutant of FK506 binding protein 12
Chain of Peptidyl-prolyl cis-trans isomerase FKBP1A (P62942 2-108 F37V limits assumed): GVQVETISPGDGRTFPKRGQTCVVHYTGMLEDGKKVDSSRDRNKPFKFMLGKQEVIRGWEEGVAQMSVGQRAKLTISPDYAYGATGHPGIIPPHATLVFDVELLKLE
Method in brief: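 Fluorescence polarization competition assay with F36V-FKBP12, testing monomeric FKBP ligands. IC50 = monomer concentration reducing probe binding by 50%.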

[3] = tested on: HT-1080; test: as §1; format: functional; method in brief: as §2
[4] = tested on: HT-1080; test: (§3) Compound was induced transcription stably transfected with constructs encoding separate DNA-binding domain and activation domain proteins in HT1080 human fibrosarcoma cells; format: functional; method in brief: as §2
[5] = tested on: HT-1080; test: as §3; format: functional, cell-based; method in brief: as §2
[6] = tested on: HT-1080; test: Compound was induced transcription stably transfected with constructs encoding separate DNA-binding domain and activation domain proteins in HT1080 human fibrosarcoma cells; No induction; format: functional, cell-based; method in brief: as §2
[7] = tested on: HT-1080; test: Compound was induced transcription stably transfected with constructs encoding separate DNA-binding domain and activation domain proteins in HT1080 human fibrosarcoma cells;No induction; format: functional, cell-based; method in brief: as §2

## CC[C@H](C(=O)N1CCCC[C@H]1C(=O)O[C@H](CCc1ccc(OC)c(OC)c1)c1cccc(OCC(=O)NCCNC(=O)COc2cccc([C@@H](CCc3ccc(OC)c(OC)c3)OC(=O)[C@@H]3CCCCN3C(=O)[C@@H](CC)c3cc(OC)c(OC)c(OC)c3)c2)c1)c1cc(OC)c(OC)c(OC)c1 (stereo in doubt; form 1) [RIMIDUCID]
[1]
  EC50: 3 nM

## CCC(CC)NC(=O)N1CCCC[C@H]1C(=O)O[C@H](CCc1ccc(OC)c(OC)c1)c1cccc(OCC(=O)O)c1
[2]
  IC50: 64 nM

## COc1ccc(CC[C@@H](OC(=O)[C@@H]2CCCCN2C(=O)Cc2ccccc2)c2cccc(OCC(=O)NCCNC(=O)COc3cccc([C@@H](CCc4ccc(OC)c(OC)c4)OC(=O)[C@@H]4CCCCN4C(=O)Cc4ccccc4)c3)c2)cc1OC
[3]
  Expression: 150%
[4]
  Expression: 7%
[5]
  EC50: 10 nM
[1]
  EC50: 20 nM

## CC[C@H](C(=O)N1CCCC[C@H]1C(=O)O[C@H](CCc1ccc(OC)c(OC)c1)c1cccc(OCC(=O)NCCNC(=O)COc2cccc([C@@H](CCc3ccc(OC)c(OC)c3)OC(=O)[C@@H]3CCCCN3C(=O)[C@@H](CC)c3cc(OC)c(OC)c(OC)c3)c2)c1)c1cc(OC)c(OC)c(OC)c1 (stereo in doubt; form 2) [RIMIDUCID]
[6]
  EC50: No induction
[3]
  Expression: 79%

## CCC(C)(C)C(=O)C(=O)N1CCCC[C@H]1C(=O)O[C@H](CCc1ccc(OC)c(OC)c1)c1cccc(OCC(=O)O)c1
[2]
  IC50: 44 nM

## CCC(C)(C)C(=O)C(=O)N1CCCC[C@H]1C(=O)O[C@H](CCc1ccc(OC)c(OC)c1)c1cccc(OCC(=O)NCCNC(=O)COc2cccc([C@@H](CCc3ccc(OC)c(OC)c3)OC(=O)[C@@H]3CCCCN3C(=O)C(=O)C(C)(C)CC)c2)c1
[3]
  Expression: 149%
[4]
  Expression: 17%
[5]
  EC50: 294 nM
[1]
  EC50: 177 nM

## COc1ccc(CC[C@@H](OC(=O)[C@@H]2CCCCN2C(=O)[C@@H](C)c2cc(OC)c(OC)c(OC)c2)c2cccc(OCC(=O)O)c2)cc1OC
[2]
  IC50: 8.2 nM

## CC[C@H](C(=O)N1CCCC[C@H]1C(=O)O[C@H](CCc1ccccc1)c1cccc(OCC(=O)NCCNC(=O)COc2cccc([C@@H](CCc3ccccc3)OC(=O)[C@@H]3CCCCN3C(=O)[C@@H](CC)c3cc(OC)c(OC)c(OC)c3)c2)c1)c1cc(OC)c(OC)c(OC)c1
[6]
  EC50: No induction
[3]
  Expression: 97%
[1]
  EC50: 57 nM

## CC[C@H](C(=O)N1CCCC[C@H]1C(=O)O[C@H](CCc1ccc(OC)c(OC)c1)c1cccc(OCC(=O)O)c1)c1cc(OC)c(OC)c(OC)c1 (stereo in doubt; form 1)
[2]
  IC50: 8.2 nM

## CC[C@H](C(=O)N1CCCC[C@H]1C(=O)O[C@H](CCc1ccccc1)c1cccc(OCC(=O)O)c1)c1cc(OC)c(OC)c(OC)c1
[2]
  IC50: 5.5 nM

## COc1ccc(CC[C@@H](OC(=O)[C@@H]2CCCCN2C(=O)[C@@H](C)c2cc(OC)c(OC)c(OC)c2)c2cccc(OCC(=O)NCCNC(=O)COc3cccc([C@@H](CCc4ccc(OC)c(OC)c4)OC(=O)[C@@H]4CCCCN4C(=O)[C@@H](C)c4cc(OC)c(OC)c(OC)c4)c3)c2)cc1OC
[3]
  Expression: 89%
[7]
  EC50: No induction
[1]
  EC50: 4 nM

## CC[C@H](C(=O)N1CCCC[C@H]1C(=O)O[C@H](CCc1cccnc1)c1cccc(OCC(=O)NCCNC(=O)COc2cccc([C@@H](CCc3cccnc3)OC(=O)[C@@H]3CCCCN3C(=O)[C@@H](CC)c3cc(OC)c(OC)c(OC)c3)c2)c1)c1cc(OC)c(OC)c(OC)c1
[6]
  EC50: No induction
[3]
  Expression: 29%
[1]
  EC50: 82 nM

## CC[C@H](C(=O)N1CCCC[C@H]1C(=O)O[C@H](CCc1ccc(OC)c(OC)c1)c1cccc(OCC(=O)O)c1)c1cc(OC)c(OC)c(OC)c1 (stereo in doubt; form 2)
[2]
  IC50: 8.2 nM

## CC[C@H](C(=O)N1CCCC[C@H]1C(=O)O[C@H](CCc1ccc(OC)c(OC)c1)c1cccc(OCC(=O)NCCNC(=O)COc2cccc([C@@H](CCc3ccc(OC)c(OC)c3)OC(=O)[C@@H]3CCCCN3C(=O)[C@@H](CC)c3ccccc3)c2)c1)c1ccccc1
[3]
  Expression: 100%
[4]
  Expression: 100%
[5]
  EC50: 8 nM
[1]
  EC50: 4 nM

## CC[C@H](C(=O)N1CCCC[C@H]1C(=O)O[C@H](CCc1cccnc1)c1cccc(OCC(=O)O)c1)c1cc(OC)c(OC)c(OC)c1
[2]
  IC50: 15 nM

## CC[C@H](C(=O)N1CCCC[C@H]1C(=O)O[C@H](CCc1ccc(OC)c(OC)c1)c1cccc(OCC(=O)NCCNC(=O)COc2cccc([C@@H](CCc3ccc(OC)c(OC)c3)OC(=O)[C@@H]3CCCCN3C(=O)[C@@H](CC)c3ccc4c(c3)OCO4)c2)c1)c1ccc2c(c1)OCO2
[3]
  Expression: 105%
[4]
  Expression: 53%
[5]
  EC50: 9 nM
[1]
  EC50: 6 nM

## CC[C@@H]1/C=C(\C)C[C@H](C)C[C@H](OC)[C@H]2OC(C(=O)C(=O)N3CCCCC3C(=O)O[C@H](/C(C)=C/[C@@H]3CC[C@@H](O)[C@H](OC)C3)[C@H](C)[C@@H](O)CC1=O)[C@H](C)C[C@H]2OC (some centres undefined)
[2]
  IC50: 12 nM

## CC[C@H](C(=O)N1CCCC[C@H]1C(=O)O[C@H](CCc1ccc(OC)c(OC)c1)c1cccc(OCC(=O)O)c1)c1ccc2c(c1)OCO2
[2]
  IC50: 26 nM

## CO[C@H]1C[C@@H](C)C/C(C)=C/[C@@H](C/C=C/CC2/C=C(\C)C[C@H](C)C[C@H](OC)[C@H]3O[C@@](O)(C(=O)C(=O)N4CCCCC4C(=O)O[C@H](/C(C)=C/[C@@H]4CC[C@@H](O)[C@H](OC)C4)[C@H](C)[C@@H](O)CC2=O)[C@H](C)C[C@H]3OC)C(=O)C[C@H](O)[C@@H](C)[C@@H](/C(C)=C/[C@@H]2CC[C@@H](O)[C@H](OC)C2)OC(=O)C2CCCCN2C(=O)C(=O)C2O[C@H]1[C@H](OC)C[C@H]2C (some centres undefined)
[6]
  EC50: No induction
[3]
  Expression: 39%
[1]
  EC50: 189 nM

## CCC(CC)NC(=O)N1CCCC[C@H]1C(=O)O[C@H](CCc1ccc(OC)c(OC)c1)c1cccc(OCC(=O)NCCNC(=O)COc2cccc([C@@H](CCc3ccc(OC)c(OC)c3)OC(=O)[C@@H]3CCCCN3C(=O)NC(CC)CC)c2)c1
[3]
  Expression: 138%
[4]
  Expression: 106%
[5]
  EC50: 19 nM
[1]
  EC50: 11 nM
